One block for each molecule: values may come before it.
Legend:
[1] = target: T1, Acyl-homoserine-lactone synthase (Pseudomonas aeruginosa (strain ATCC 15692 / PAO1 / 1C / PRS 101 / LMG12228)) (UniProt P33883); assay: Modulation of Pseudomonas aeruginosa lacZ-fused lasI expressed in Escherichia coli DH5alpha co-expressing pBAD-lasR assessed as 3-oxo-C12-AHL-induced effect at 0.20 mM after 3 hrs by beta-galactosidase assay relative to control
T1 sequence (whole entry): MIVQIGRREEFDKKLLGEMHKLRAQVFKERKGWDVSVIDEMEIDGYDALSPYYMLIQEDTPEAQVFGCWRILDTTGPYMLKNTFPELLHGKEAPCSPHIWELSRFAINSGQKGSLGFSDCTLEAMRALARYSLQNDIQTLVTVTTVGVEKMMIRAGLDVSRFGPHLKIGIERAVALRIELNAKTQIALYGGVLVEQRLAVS
In short: (§1)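 E. coli DH5α carrying pSC11 (PlasI-lacZ translational fusion) and pJN105L (PBAD-lasR) was grown overnight in LB with ampicillin (100 μg/ml) and gentamicin (15 μg/ml), then diluted to OD600 0.150. Arabinose (0.2% w/v), 3-oxo-C12-AHL (2 μM) and test compound or DMSO were added. Cultures were shaken 3 h at 37 °C. β-Galactosidase activity was read in Miller units and expressed as % of the solvent sample. Triplicates per biological replicate, repeated at least twice; paired two-tailed t-test.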

[2] = target: 3-(3-hydroxydecanoyloxy)decanoate synthase (Pseudomonas aeruginosa (strain ATCC 15692 / PAO1 / 1C / PRS 101 / LMG12228)) (UniProt Q51559); assay: Modulation of Pseudomonas aeruginosa lacZ-fused rhlA expressed in Escherichia coli DH5alpha co-expressing Ptac-rhlR assessed as C4-AHL-induced effect at 0.20 mM after 4 hrs by beta-galactosidase assay relative to control
In short: (§2)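 rhl reporter: E. coli DH5α carrying pECP61.5 (Ptac-rhlR, PrhlA-lacZ) was grown overnight in LB with ampicillin (100 μg/ml) only, then diluted to OD600 0.150. It was induced with 1 mM IPTG, and 2 μM C4-HSL plus compound or DMSO were added at OD600 1.0. Cultures were shaken 4 h at 37 °C. β-Galactosidase activity was read in Miller units as % of the solvent sample. Triplicates per biological replicate, at least two repeats; paired two-tailed t-test.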

[3] = target: 3-(3-hydroxydecanoyloxy)decanoate synthase (Pseudomonas aeruginosa (strain ATCC 15692 / PAO1 / 1C / PRS 101 / LMG12228)) (UniProt Q51559); assay: Modulation of Pseudomonas aeruginosa lacZ-fused rhlA expressed in Escherichia coli DH5alpha co-expressing Ptac-rhlR assessed as C4-AHL-induced effect at 0.81 mM after 4 hrs by beta-galactosidase assay relative to control
In short: (§3)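 E. coli DH5α carrying pECP61.5 (Ptac-rhlR, PrhlA-lacZ), grown overnight in LB with ampicillin 100 μg/ml and diluted to OD600 0.150. At OD600 1.0, 1 mM IPTG, 2 μM C4-HSL and compound or DMSO were added. Cultures were shaken 4 h at 37 °C, then β-galactosidase was read in Miller units. Activity is % of solvent sample, from triplicates per biological replicate, with at least two repeats.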

[4] = target: 3-(3-hydroxydecanoyloxy)decanoate synthase (Pseudomonas aeruginosa (strain ATCC 15692 / PAO1 / 1C / PRS 101 / LMG12228)) (UniProt Q51559); assay: Modulation of Pseudomonas aeruginosa lacZ-fused rhlA expressed in Escherichia coli DH5alpha co-expressing Ptac-rhlR assessed as C4-AHL-induced effect at 0.61 mM after 4 hrs by beta-galactosidase assay relative to control; in short: as §3
[5] = target: 3-(3-hydroxydecanoyloxy)decanoate synthase (Pseudomonas aeruginosa (strain ATCC 15692 / PAO1 / 1C / PRS 101 / LMG12228)) (UniProt Q51559); assay: Modulation of Pseudomonas aeruginosa lacZ-fused rhlA expressed in Escherichia coli DH5alpha co-expressing Ptac-rhlR assessed as C4-AHL-induced effect at 0.40 mM after 4 hrs by beta-galactosidase assay relative to control; in short: as §2
[6] = target: T1, Acyl-homoserine-lactone synthase (Pseudomonas aeruginosa (strain ATCC 15692 / PAO1 / 1C / PRS 101 / LMG12228)); assay: Modulation of Pseudomonas aeruginosa lacZ-fused lasI expressed in Escherichia coli DH5alpha co-expressing pBAD-lasR assessed as 3-oxo-C12-AHL-induced effect at 0.40 mM after 3 hrs by beta-galactosidase assay relative to control; in short: as §1
[7] = target: T1, Acyl-homoserine-lactone synthase (Pseudomonas aeruginosa (strain ATCC 15692 / PAO1 / 1C / PRS 101 / LMG12228)); assay: Modulation of Pseudomonas aeruginosa lacZ-fused lasI expressed in Escherichia coli DH5alpha co-expressing pBAD-lasR assessed as 3-oxo-C12-AHL-induced effect at 0.61 mM after 3 hrs by beta-galactosidase assay relative to control; in short: as §1
[8] = target: T1, Acyl-homoserine-lactone synthase (Pseudomonas aeruginosa (strain ATCC 15692 / PAO1 / 1C / PRS 101 / LMG12228)); assay: Modulation of Pseudomonas aeruginosa lacZ-fused lasI expressed in Escherichia coli DH5alpha co-expressing pBAD-lasR assessed as 3-oxo-C12-AHL-induced effect at 0.81 mM after 3 hrs by beta-galactosidase assay relative to control; in short: as §1
[9] = target: T1, Acyl-homoserine-lactone synthase (Pseudomonas aeruginosa (strain ATCC 15692 / PAO1 / 1C / PRS 101 / LMG12228)); assay: Modulation of Pseudomonas aeruginosa lacZ-fused lasI expressed in Escherichia coli DH5alpha co-expressing pBAD-lasR assessed as 3-oxo-C12-AHL-induced effect at 0.69 mM after 3 hrs by beta-galactosidase assay relative to control; in short: as §1
[10] = target: 3-(3-hydroxydecanoyloxy)decanoate synthase (Pseudomonas aeruginosa (strain ATCC 15692 / PAO1 / 1C / PRS 101 / LMG12228)) (UniProt Q51559); assay: Modulation of Pseudomonas aeruginosa lacZ-fused rhlA expressed in Escherichia coli DH5alpha co-expressing Ptac-rhlR assessed as C4-AHL-induced effect at 0.69 mM after 4 hrs by beta-galactosidase assay relative to control; in short: as §3
[11] = target: 3-(3-hydroxydecanoyloxy)decanoate synthase (Pseudomonas aeruginosa (strain ATCC 15692 / PAO1 / 1C / PRS 101 / LMG12228)) (UniProt Q51559); assay: Modulation of Pseudomonas aeruginosa lacZ-fused rhlA expressed in Escherichia coli DH5alpha co-expressing Ptac-rhlR assessed as C4-AHL-induced effect at 0.52 mM after 4 hrs by beta-galactosidase assay relative to control; in short: as §2
[12] = target: 3-(3-hydroxydecanoyloxy)decanoate synthase (Pseudomonas aeruginosa (strain ATCC 15692 / PAO1 / 1C / PRS 101 / LMG12228)) (UniProt Q51559); assay: Modulation of Pseudomonas aeruginosa lacZ-fused rhlA expressed in Escherichia coli DH5alpha co-expressing Ptac-rhlR assessed as C4-AHL-induced effect at 0.35 mM after 4 hrs by beta-galactosidase assay relative to control; in short: as §2
[13] = target: 3-(3-hydroxydecanoyloxy)decanoate synthase (Pseudomonas aeruginosa (strain ATCC 15692 / PAO1 / 1C / PRS 101 / LMG12228)) (UniProt Q51559); assay: Modulation of Pseudomonas aeruginosa lacZ-fused rhlA expressed in Escherichia coli DH5alpha co-expressing Ptac-rhlR assessed as C4-AHL-induced effect at 0.17 mM after 4 hrs by beta-galactosidase assay relative to control; in short: as §2
[14] = target: T1, Acyl-homoserine-lactone synthase (Pseudomonas aeruginosa (strain ATCC 15692 / PAO1 / 1C / PRS 101 / LMG12228)); assay: Modulation of Pseudomonas aeruginosa lacZ-fused lasI expressed in Escherichia coli DH5alpha co-expressing pBAD-lasR assessed as 3-oxo-C12-AHL-induced effect at 0.52 mM after 3 hrs by beta-galactosidase assay relative to control; in short: as §1
[15] = target: T1, Acyl-homoserine-lactone synthase (Pseudomonas aeruginosa (strain ATCC 15692 / PAO1 / 1C / PRS 101 / LMG12228)); assay: Modulation of Pseudomonas aeruginosa lacZ-fused lasI expressed in Escherichia coli DH5alpha co-expressing pBAD-lasR assessed as 3-oxo-C12-AHL-induced effect at 0.17 mM after 3 hrs by beta-galactosidase assay relative to control; in short: as §1
[16] = target: T1, Acyl-homoserine-lactone synthase (Pseudomonas aeruginosa (strain ATCC 15692 / PAO1 / 1C / PRS 101 / LMG12228)); assay: Modulation of Pseudomonas aeruginosa lacZ-fused lasI expressed in Escherichia coli DH5alpha co-expressing pBAD-lasR assessed as 3-oxo-C12-AHL-induced effect at 0.35 mM after 3 hrs by beta-galactosidase assay relative to control; in short: as §1
[17] = target: 3-(3-hydroxydecanoyloxy)decanoate synthase (Pseudomonas aeruginosa (strain ATCC 15692 / PAO1 / 1C / PRS 101 / LMG12228)) (UniProt Q51559); assay: Modulation of Pseudomonas aeruginosa lacZ-fused rhlA expressed in Escherichia coli DH5alpha co-expressing Ptac-rhlR assessed as C4-AHL-induced effect at 0.46 mM after 4 hrs by beta-galactosidase assay relative to control; in short: as §2
[18] = target: 3-(3-hydroxydecanoyloxy)decanoate synthase (Pseudomonas aeruginosa (strain ATCC 15692 / PAO1 / 1C / PRS 101 / LMG12228)) (UniProt Q51559); assay: Modulation of Pseudomonas aeruginosa lacZ-fused rhlA expressed in Escherichia coli DH5alpha co-expressing Ptac-rhlR assessed as C4-AHL-induced effect at 0.92 mM after 4 hrs by beta-galactosidase assay relative to control; in short: as §3
[19] = target: T1, Acyl-homoserine-lactone synthase (Pseudomonas aeruginosa (strain ATCC 15692 / PAO1 / 1C / PRS 101 / LMG12228)); assay: Modulation of Pseudomonas aeruginosa lacZ-fused lasI expressed in Escherichia coli DH5alpha co-expressing pBAD-lasR assessed as 3-oxo-C12-AHL-induced effect at 0.92 mM after 3 hrs by beta-galactosidase assay relative to control; in short: as §1
[20] = target: T1, Acyl-homoserine-lactone synthase (Pseudomonas aeruginosa (strain ATCC 15692 / PAO1 / 1C / PRS 101 / LMG12228)); assay: Modulation of Pseudomonas aeruginosa lacZ-fused lasI expressed in Escherichia coli DH5alpha co-expressing pBAD-lasR assessed as 3-oxo-C12-AHL-induced effect at 0.23 mM after 3 hrs by beta-galactosidase assay relative to control; in short: as §1
[21] = target: 3-(3-hydroxydecanoyloxy)decanoate synthase (Pseudomonas aeruginosa (strain ATCC 15692 / PAO1 / 1C / PRS 101 / LMG12228)) (UniProt Q51559); assay: Modulation of Pseudomonas aeruginosa lacZ-fused rhlA expressed in Escherichia coli DH5alpha co-expressing Ptac-rhlR assessed as C4-AHL-induced effect at 0.23 mM after 4 hrs by beta-galactosidase assay relative to control; in short: as §2
[22] = target: T1, Acyl-homoserine-lactone synthase (Pseudomonas aeruginosa (strain ATCC 15692 / PAO1 / 1C / PRS 101 / LMG12228)); assay: Modulation of Pseudomonas aeruginosa lacZ-fused lasI expressed in Escherichia coli DH5alpha co-expressing pBAD-lasR assessed as 3-oxo-C12-AHL-induced effect at 0.46 mM after 3 hrs by beta-galactosidase assay relative to control; in short: as §1

Activity [1]: 96%
Activity [2]: 132%
Activity [3]: 161%
Activity [4]: 148%
Activity [5]: 129%
Activity [6]: 78%
Activity [7]: 79%
Activity [8]: 68%
SMILES: CCCCCCSC[C@H]1NC(=O)[C@H](O)[C@@H]1O

Activity [9]: 63%
Activity [10]: 135%
Activity [11]: 115%
Activity [12]: 117%
Activity [13]: 106%
Activity [14]: 80%
Activity [15]: 93%
Activity [16]: 87%
SMILES: CCCCCCCCCSC[C@H]1NC(=O)[C@H](O)[C@@H]1O

Activity [9]: 0%
Activity [10]: 0%
Activity [17]: 0.2%
Activity [18]: 0%
Activity [19]: 0%
Activity [20]: 109%
Activity [21]: 26%
Activity [22]: 0%
SMILES: CCCCCCSC[C@@H]1CCC(O)N1 (mixture of isomers)
